According to ChEMBL document CHEMBL5724801, “EUbOPEN Chemogenomics Library - Multiplex” (2024):
Where “and” joins values, the source holds several entries; their conditions need not be identical. Identical values can stand only once.

System: U2OS
Assay: Multiplex assay against U2OS
Format: toxicity, cell-based
Conditions: human
In short: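 Hoechst33342, BioTracker Green Microtubule Cytoskeleton Dye, MitoTracker Red and Annexin V Alexa Fluor 680 were added to live cells at seeding, and imaging on a CQ1 microscope at 37°C and 5% CO2 followed compound addition. Gating by CellPathfinder machine learning separated cells into Hoechst high-intensity objects or normal cells, then normal cells into healthy, pyknosed or fragmented nuclei, then pyknosed cells into mitotic or apoptotic. Per cents of healthy-nucleus cells are reported for the tubulin, mitochondrial-mass and membrane-permeability phenotypes.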

[1] = 12 h, 1 µM, compound concentration 1 uM
[2] = 12 h, 10 µM, compound concentration 10 uM
[3] = 24 h, 1 µM, compound concentration 1 uM
[4] = 24 h, 10 µM, compound concentration 10 uM
[5] = 48 h, 1 µM, compound concentration 1 uM
[6] = 48 h, 10 µM, compound concentration 10 uM

Structure (SMILES): CC(N)C1CCC(C(=O)Nc2ccncc2)CC1 (configuration not stated)
- Population Apoptotic (%) [1]: 33.33% and 18.75%
- Population Fragmented Nuclei (%) [1]: 1.02% and 1.57%
- Population Healthy Nuclei (%) [1]: 90.39% and 81.68%
- Population Hoechst High Intensity Objects (%) [1]: 0%
- Population Membrane Permeable-Phenotype (%) [1]: 0.68% and 1.28%
- Population Mitochondria Different-Phenotype (%) [1]: 0.68% and 3.21%
- Population Mitotic Cells (%) [1]: 66.67% and 81.25%
- Population Normal (%) [1]: 100%
- Population Pyknosed Nuclei (%) [1]: 8.59% and 16.75%
- Population Tubulin-Different-Phenotype (%) [1]: 0.23% and 0.64%
- Total Cell Count [1]: 489 and 191
- Population Apoptotic (%) [2]: 31.03% and 27.78%
- Population Fragmented Nuclei (%) [2]: 0.73% and 1.2%
- Population Healthy Nuclei (%) [2]: 92.2% and 87.95%
- Population Hoechst High Intensity Objects (%) [2]: 0%
- Population Membrane Permeable-Phenotype (%) [2]: 1.32% and 1.37%
- Population Mitochondria Different-Phenotype (%) [2]: 0% and 11.64%
- Population Mitotic Cells (%) [2]: 68.97% and 72.22%
- Population Normal (%) [2]: 100%
- Population Pyknosed Nuclei (%) [2]: 7.07% and 10.84%
- Population Tubulin-Different-Phenotype (%) [2]: 0.79% and 0.68%
- Total Cell Count [2]: 410 and 166
- Population Apoptotic (%) [3]: 41.18% and 41.67%
- Population Fragmented Nuclei (%) [3]: 2.2% and 3.47%
- Population Healthy Nuclei (%) [3]: 90.32% and 87.26%
- Population Hoechst High Intensity Objects (%) [3]: 0%
- Population Membrane Permeable-Phenotype (%) [3]: 0.65% and 1.33%
- Population Mitochondria Different-Phenotype (%) [3]: 0.16% and 3.1%
- Population Mitotic Cells (%) [3]: 58.82% and 58.33%
- Population Normal (%) [3]: 100%
- Population Pyknosed Nuclei (%) [3]: 7.48% and 9.27%
- Population Tubulin-Different-Phenotype (%) [3]: 0.81% and 0.88%
- Total Cell Count [3]: 682 and 259
- Population Apoptotic (%) [4]: 32.08% and 28.57%
- Population Fragmented Nuclei (%) [4]: 1.38% and 0%
- Population Healthy Nuclei (%) [4]: 89.48% and 85.29%
- Population Hoechst High Intensity Objects (%) [4]: 0%
- Population Membrane Permeable-Phenotype (%) [4]: 0.19% and 1.48%
- Population Mitochondria Different-Phenotype (%) [4]: 0.19% and 6.9%
- Population Mitotic Cells (%) [4]: 67.92% and 71.43%
- Population Normal (%) [4]: 100%
- Population Pyknosed Nuclei (%) [4]: 9.14% and 14.71%
- Population Tubulin-Different-Phenotype (%) [4]: 0.19% and 0.49%
- Total Cell Count [4]: 580 and 238
- Population Apoptotic (%) [5]: 48.51% and 53.33%
- Population Fragmented Nuclei (%) [5]: 2.96% and 2.17%
- Population Healthy Nuclei (%) [5]: 89.37% and 88.07%
- Population Hoechst High Intensity Objects (%) [5]: 0%
- Population Membrane Permeable-Phenotype (%) [5]: 1.02% and 1.48%
- Population Mitochondria Different-Phenotype (%) [5]: 0.08% and 2.46%
- Population Mitotic Cells (%) [5]: 51.49% and 46.67%
- Population Normal (%) [5]: 100%
- Population Pyknosed Nuclei (%) [5]: 7.67% and 9.76%
- Population Tubulin-Different-Phenotype (%) [5]: 0.51% and 0.25%
- Total Cell Count [5]: 1317 and 461
- Population Apoptotic (%) [6]: 45.33% and 46.15%
- Population Fragmented Nuclei (%) [6]: 3.3% and 1%
- Population Healthy Nuclei (%) [6]: 89.84% and 86%
- Population Hoechst High Intensity Objects (%) [6]: 0.18% and 0%
- Population Membrane Permeable-Phenotype (%) [6]: 0.82% and 1.45%
- Population Mitochondria Different-Phenotype (%) [6]: 0.1% and 4.94%
- Population Mitotic Cells (%) [6]: 54.67% and 53.85%
- Population Normal (%) [6]: 99.82% and 100%
- Population Pyknosed Nuclei (%) [6]: 6.87% and 13%
- Population Tubulin-Different-Phenotype (%) [6]: 0.1% and 0.29%
- Total Cell Count [6]: 1094 and 400

Structure (SMILES): CCCn1c(=O)c2[nH]c(C3CCCC3)nc2n(CCC)c1=O [1,3-DIPROPYL-8-CYCLOPENTYLXANTHINE [DPCPX]]
- Population Apoptotic (%) [1]: 87% and 93%
- Population Fragmented Nuclei (%) [1]: 25% and 15%
- Population Healthy Nuclei (%) [1]: 64% and 72%
- Population Hoechst High Intensity Objects (%) [1]: 1% and 0%
- Population Membrane Permeable-Phenotype (%) [1]: 1% and 7%
- Population Mitochondria Different-Phenotype (%) [1]: 3% and 4%
- Population Mitotic Cells (%) [1]: 12% and 6%
- Population Normal (%) [1]: 98% and 100%
- Population Pyknosed Nuclei (%) [1]: 9% and 12%
- Population Tubulin-Different-Phenotype (%) [1]: 1% and 5%
- Total Cell Count [1]: 250 and 125
- Population Apoptotic (%) [2]: 68% and 100%
- Population Fragmented Nuclei (%) [2]: 30% and 21%
- Population Healthy Nuclei (%) [2]: 60% and 69%
- Population Hoechst High Intensity Objects (%) [2]: 2% and 3%
- Population Membrane Permeable-Phenotype (%) [2]: 5% and 6%
- Population Mitochondria Different-Phenotype (%) [2]: 1% and 9%
- Population Normal (%) [2]: 97% and 96%
- Population Pyknosed Nuclei (%) [2]: 9% and 8%
- Population Tubulin-Different-Phenotype (%) [2]: 3%
- Total Cell Count [2]: 206 and 96
- Population Apoptotic (%) [3]: 83% and 87%
- Population Fragmented Nuclei (%) [3]: 24% and 13%
- Population Healthy Nuclei (%) [3]: 68% and 74%
- Population Hoechst High Intensity Objects (%) [3]: 3% and 2%
- Population Membrane Permeable-Phenotype (%) [3]: 5% and 8%
- Population Mitochondria Different-Phenotype (%) [3]: 3%
- Population Mitotic Cells (%) [3]: 16% and 12%
- Population Normal (%) [3]: 96% and 97%
- Population Pyknosed Nuclei (%) [3]: 7% and 11%
- Population Tubulin-Different-Phenotype (%) [3]: 4%
- Total Cell Count [3]: 261 and 138
- Population Apoptotic (%) [4]: 89% and 100%
- Population Fragmented Nuclei (%) [4]: 27% and 21%
- Population Healthy Nuclei (%) [4]: 64% and 71%
- Population Hoechst High Intensity Objects (%) [4]: 2% and 4%
- Population Membrane Permeable-Phenotype (%) [4]: 7% and 3%
- Population Mitochondria Different-Phenotype (%) [4]: 0% and 3%
- Population Mitotic Cells (%) [4]: 10% and 0%
- Population Normal (%) [4]: 97% and 95%
- Population Pyknosed Nuclei (%) [4]: 8% and 6%
- Population Tubulin-Different-Phenotype (%) [4]: 0%
- Total Cell Count [4]: 234 and 120
- Population Apoptotic (%) [5]: 86% and 92%
- Population Fragmented Nuclei (%) [5]: 20% and 17%
- Population Healthy Nuclei (%) [5]: 69%
- Population Hoechst High Intensity Objects (%) [5]: 1% and 2%
- Population Membrane Permeable-Phenotype (%) [5]: 3% and 8%
- Population Mitochondria Different-Phenotype (%) [5]: 1% and 4%
- Population Mitotic Cells (%) [5]: 13% and 8%
- Population Normal (%) [5]: 98% and 97%
- Population Pyknosed Nuclei (%) [5]: 10% and 13%
- Population Tubulin-Different-Phenotype (%) [5]: 2% and 3%
- Total Cell Count [5]: 364 and 196
- Population Apoptotic (%) [6]: 77% and 100%
- Population Fragmented Nuclei (%) [6]: 24% and 19%
- Population Healthy Nuclei (%) [6]: 62% and 73%
- Population Hoechst High Intensity Objects (%) [6]: 2% and 3%
- Population Membrane Permeable-Phenotype (%) [6]: 4% and 5%
- Population Mitochondria Different-Phenotype (%) [6]: 1% and 3%
- Population Mitotic Cells (%) [6]: 22% and 0%
- Population Normal (%) [6]: 97% and 96%
- Population Pyknosed Nuclei (%) [6]: 12% and 6%
- Population Tubulin-Different-Phenotype (%) [6]: 3% and 0%
- Total Cell Count [6]: 322 and 165

Structure (SMILES): CCC(=N\O)/C(C)=C/c1ccc(F)cc1 [A-079]
- Population Apoptotic (%) [1]: 48.57% and 40.91%
- Population Fragmented Nuclei (%) [1]: 1.07% and 0%
- Population Healthy Nuclei (%) [1]: 91.47% and 83.94%
- Population Hoechst High Intensity Objects (%) [1]: 0%
- Population Membrane Permeable-Phenotype (%) [1]: 0.47% and 1.74%
- Population Mitochondria Different-Phenotype (%) [1]: 0% and 11.3%
- Population Mitotic Cells (%) [1]: 51.43% and 59.09%
- Population Normal (%) [1]: 100%
- Population Pyknosed Nuclei (%) [1]: 7.46% and 16.06%
- Population Tubulin-Different-Phenotype (%) [1]: 0.47% and 1.74%
- Population Apoptotic (%) [2]: 36.67% and 36.84%
- Population Fragmented Nuclei (%) [2]: 3.39% and 2.96%
- Population Healthy Nuclei (%) [2]: 88.14% and 82.96%
- Population Hoechst High Intensity Objects (%) [2]: 0%
- Population Membrane Permeable-Phenotype (%) [2]: 1.6% and 0.89%
- Population Mitochondria Different-Phenotype (%) [2]: 0% and 4.46%
- Population Mitotic Cells (%) [2]: 63.33% and 63.16%
- Population Normal (%) [2]: 100%
- Population Pyknosed Nuclei (%) [2]: 8.47% and 14.07%
- Population Tubulin-Different-Phenotype (%) [2]: 0.64% and 0.89%
- Total Cell Count [2]: 354 and 135
- Population Apoptotic (%) [3]: 36.36% and 42.86%
- Population Fragmented Nuclei (%) [3]: 0.47% and 0.53%
- Population Healthy Nuclei (%) [3]: 90.89% and 88.24%
- Population Hoechst High Intensity Objects (%) [3]: 0%
- Population Membrane Permeable-Phenotype (%) [3]: 0.86% and 1.82%
- Population Mitochondria Different-Phenotype (%) [3]: 0% and 3.03%
- Population Mitotic Cells (%) [3]: 63.64% and 57.14%
- Population Normal (%) [3]: 100%
- Population Pyknosed Nuclei (%) [3]: 8.63% and 11.23%
- Population Tubulin-Different-Phenotype (%) [3]: 0.17% and 0.61%
- Population Apoptotic (%) [4]: 43.18% and 38.1%
- Population Fragmented Nuclei (%) [4]: 2.04% and 1.9%
- Population Healthy Nuclei (%) [4]: 88.96% and 84.81%
- Population Hoechst High Intensity Objects (%) [4]: 0%
- Population Membrane Permeable-Phenotype (%) [4]: 0.46% and 2.99%
- Population Mitochondria Different-Phenotype (%) [4]: 0% and 8.21%
- Population Mitotic Cells (%) [4]: 56.82% and 61.9%
- Population Normal (%) [4]: 100%
- Population Pyknosed Nuclei (%) [4]: 9% and 13.29%
- Population Tubulin-Different-Phenotype (%) [4]: 0.23% and 0.75%
- Population Apoptotic (%) [5]: 43.75% and 67.74%
- Population Fragmented Nuclei (%) [5]: 3.57% and 1.19%
- Population Healthy Nuclei (%) [5]: 86.9% and 89.55%
- Population Hoechst High Intensity Objects (%) [5]: 0%
- Population Membrane Permeable-Phenotype (%) [5]: 0.29% and 1.67%
- Population Mitochondria Different-Phenotype (%) [5]: 0.1% and 3%
- Population Mitotic Cells (%) [5]: 56.25% and 32.26%
- Population Normal (%) [5]: 100%
- Population Pyknosed Nuclei (%) [5]: 9.52% and 9.25%
- Population Tubulin-Different-Phenotype (%) [5]: 0.2% and 1%
- Population Apoptotic (%) [6]: 34.57% and 41.18%
- Population Fragmented Nuclei (%) [6]: 3.23% and 2.2%
- Population Healthy Nuclei (%) [6]: 88.86% and 85.35%
- Population Hoechst High Intensity Objects (%) [6]: 0%
- Population Membrane Permeable-Phenotype (%) [6]: 0.55% and 1.72%
- Population Mitochondria Different-Phenotype (%) [6]: 0.11% and 5.58%
- Population Mitotic Cells (%) [6]: 65.43% and 58.82%
- Population Normal (%) [6]: 100%
- Population Pyknosed Nuclei (%) [6]: 7.92% and 12.45%
- Population Tubulin-Different-Phenotype (%) [6]: 0.33% and 0%
